Compounds with a hit are over-represented: about 2.5% of the library has one in this group of screens.
TCR-CD3 inh = inhibitors of human TCR-CD3 interaction, primary screen, biochemical, fluorescence, TAMRA-labeled TCR probe | T-cell receptor (TCR) | inhibition, % at 9.4 µM | 0.37% of 360,000 active | AID 651800, 2012; in the data active means inhibition above about 19%;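 further: recombinant mutant TCR 2C K166C tagged with TAMRA read by polarization; 0% = receptor in buffer alone and 100% = receptor with positive control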
SIAE inh = human SIAE inhibitors, primary screen, biochemical, fluorescence polarization, FP-Rh probe, 1536-well HTS; SIAE FP-Rh probe binding; inhibition, % at 9.66 µM; 0.69% of 370,000 active; AID 1053197, 2014;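 active means inhibition above a cutoff: mean of compounds within the control limits plus 3 SD of those, cut at about 17% in these data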;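 further: 0% = plate median of compound wells and 100% = probe without SIAE protein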
ABHD4 inh = ABHD4 inhibitors, primary screen, biochemical, fluorescence polarization, mouse; inhibition, % at 8.92 µM; 0.54% of 370,000 active; (Lyso)-N-acylphosphatidylethanolamine lipase (Mus musculus), Q8VD66; AID 720543, 2013; purified mABHD4, FP-Rh probe fluorescence polarization;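 active means inhibition exceeding the mean over every tested compound plus 3 SD, cut at about 30% in these data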;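 further: 0% = plate median of compound wells and 100% = S159A mutant with DMSO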
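Test system: mABHD4 protein | Buffer or medium: HEPES pH 7.0 buffer, 150 mM NaCl, 0.01% Pluronic F-127 | Probe or stimulus: FP-Rh fluorescent activity-based probe, added after compound pre-incubation | Timing: Pre-incubation 45 min, probe exposure 60 min, at 25 °C | Technique: Fluorescence polarization, excitation 525 nm, emission 598 nm, BODIPY TMR filters | Repeats: Single well per compound (singlicate)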
rCAG binder = binders of r(CAG) RNA repeats, primary screen, biochemical, fluorescence; r(CAG) RNA repeat, TO-PRO-1 dye displacement fluorescence; inhibition, % at 3 µM; 1.3% of 370,000 active; AID 651821, 2012;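 active means inhibition above the plate cutoff, the mean of all test compounds on that plate plus 3 SD, cut at about 35% in these data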;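 further: 0% = DMSO alone and 100% = 100 µM mitoxantrone as full dye displacement; higher means more dye released from RNA so lower well fluorescence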
HTRA1 inhibitor = HTRA1 serine protease inhibitors, primary screen, biochemical, fluorescence polarization, HTS; Q92743; recombinant HTRA1, FP-rhodamine activity-based probe; inhibition, % at 5.96 µM; AID 504803, 2011; 0.5% of 340,000 active; in the data active means inhibition above about 36%;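 further: 0% = enzyme with DMSO and 100% = wells lacking enzyme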
Target sequence (Q92743 whole entry, looked up): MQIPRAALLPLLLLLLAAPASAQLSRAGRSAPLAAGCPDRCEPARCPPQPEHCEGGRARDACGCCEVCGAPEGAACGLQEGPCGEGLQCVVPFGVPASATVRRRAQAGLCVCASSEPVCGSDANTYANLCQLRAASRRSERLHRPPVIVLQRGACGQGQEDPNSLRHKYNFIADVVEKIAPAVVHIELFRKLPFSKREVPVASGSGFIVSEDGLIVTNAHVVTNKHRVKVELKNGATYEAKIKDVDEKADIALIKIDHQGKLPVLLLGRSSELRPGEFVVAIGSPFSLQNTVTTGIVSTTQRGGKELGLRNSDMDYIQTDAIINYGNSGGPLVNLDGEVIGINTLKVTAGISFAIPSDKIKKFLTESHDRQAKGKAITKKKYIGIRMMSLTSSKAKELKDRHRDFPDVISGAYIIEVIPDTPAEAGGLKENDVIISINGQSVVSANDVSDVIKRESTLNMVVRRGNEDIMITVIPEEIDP
rCAG binder conf = small molecules binding CAG repeat RNA – biochemical, fluorescence, confirmation; shares compounds with rCAG binder; r(CAG) RNA repeat, TO-PRO-1 dye displacement fluorescence; inhibition, % at 3 µM; 70% of 4,300 active; AID 652065, 2013;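 active means inhibition above a per-plate cutoff, the mean inhibition of sample wells plus 3 SD, cut at about 35% in these data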;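 further: loss of TO-PRO-1 fluorescence as compound displaces dye from 1x1 AA loop RNA; 0% = DMSO only wells and 100% = 100 µM mitoxantrone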
dCAG dye counter = displacement of TO-PRO-1 from CAG DNA duplex, counter-screen for rCAG RNA repeat binder project, biochemical, fluorescence, TO-PRO-1 dye, d(CAG) DNA oligo; inhibition, % at 3 µM; d(CAG) DNA oligo TO-PRO-1 dye displacement; shares compounds with rCAG binder; 94% of 4,300 active;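 active means inhibition above its plate's cutoff, the mean test-well inhibition plus 3 SD, cut at about 4.8% in these data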;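 further: 0% = DNA dye mix with DMSO and 100% = 100 µM mitoxantrone; hits displace the dye from DNA and so lower well fluorescence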
DNA CAG DR = inhibitors of DNA CAG/GTC TO-PRO-1 complex, dose response, counter-screen for rCAG RNA repeat binder project, biochemical, fluorescence, TO-PRO-1 dye; DNA CAG/GTC duplex TO-PRO-1 dye displacement fluorescence; IC50, µM; 20% of 250 active; shares compounds with rCAG binder; in the data active means IC50 below about 10 µM
* hit, by the source's call; i = inactive; / = no result shown.

SMILES | TCR-CD3 inh | SIAE inh | ABHD4 inh | rCAG binder | HTRA1 inhibitor | rCAG binder conf | dCAG dye counter | others
O=C(Cc1c(O)c2ccccc2[nH]c1=O)NCc1ccccc1F | 1.2 | 8.0 | -9.6 | -4.1 | -4.5 | / | /
NC(c1ccccc1)c1csc(NC(=O)Nc2cccc(Cl)c2)n1 (centres undefined) | -2.2 | 2.5 | 15.5 | 48.0* | / | 37.4* | 16.7*
CCc1nnc(NS(=O)(=O)c2ccc(NC(=O)c3cccc([N+](=O)[O-])c3)cc2)s1 | 1.9 | -3.0 | -17.9 | 45.1* | -10.0 | 27.4 | 4.9*
CCOc1ccc(S(=O)(=O)Nc2ccccc2C(=O)N/N=C/c2c(OC)ccc3ccccc23)cc1 | 11.0 | -69.8 | -49.9 | 61.5* | -56.4 | 41.7* | 18.7*
CCC(C)[C@H](NC(=O)Nc1ccc(C)cc1C)C(=O)O (some centres undefined) | -1.5 | 2.6 | 1.7 | 64.0* | -0.9 | -0.7 | -1.7
O=C(NCc1ccc(C(F)(F)F)cc1)C1CC(c2ccccc2C(F)(F)F)=NO1 (centres undefined) | -4.6 | 3.6 | -7.6 | -5.5 | -12.0 | / | /
CCOc1ccc(-c2ccc(/C=C3/C(=N)N4C=CSC4=NC3=O)o2)c([N+](=O)[O-])c1 | 5.4 | 7.7 | 8.3 | 3.7 | -4.5 | / | /
CCn1c2ccccc2c2cc(/C=N/NC(=O)c3ccc(O)cc3)ccc21 | 1.5 | -26.2 | -59.5 | 25.9 | -53.3 | / | /
CCCC(C)NC(=O)Cc1ccccc1[N+](=O)[O-] (centres undefined) | 6.3 | 2.3 | 3.8 | 3.1 | 1.8 | / | /
Cc1ccc([C@@H]2CC=C(C(=O)O)[C@H](c3ccc(C(C)(C)C)cc3)N2S(=O)(=O)c2ccc(C)cc2)cc1 | 2.4 | -12.4 | 8.9 | 90.3* | -95.7 | 83.8* | 47.9*
Cc1nc(N2N=C(c3ccc(Cl)cc3)CC2c2ccco2)sc1C(=O)N(C)C (centres undefined) | -12.3 | -0.5 | 7.6 | 6.0 | -17.4 | / | /
O=C(CC1S/C(=N/N=C/c2c[nH]c3ccc(OCc4ccccc4)cc23)NC1=O)Nc1ccccc1 (centres undefined) | 2.0 | 7.6 | -8.5 | 40.5* | 8.9 | 50.4* | 26.9*
Cc1ccc([N+](=O)[O-])cc1-c1ccc(/C=C(\C#N)c2[nH]nc(N)c2C#N)o1 | 13.4 | -32.3 | 0.3 | 83.7* | -26.3 | 63.4* | 46.9*
CC(C)Oc1cccc(-c2n[nH]c(=S)n2N=Cc2cccc([N+](=O)[O-])c2)c1 | / | 8.0 | -2.0 | 51.3* | / | 57.0* | 17.3*
O=C(O)COc1ccccc1/C=N/NC(=O)c1cc(-c2ccccc2)nc2ccccc12 | -2.0 | -6.8 | -10.7 | 34.4 | -10.9 | / | /
COc1ccc(OC)c(/C=N/NC(=O)c2cc(-c3ccc(C)o3)nc3ccccc23)c1 | -3.7 | -12.1 | -27.1 | 45.0* | -22.7 | 13.1 | 12.8*
Cc1ccc(C2C3CSCC=C3C(C#N)=C(N)C2(C#N)C#N)cc1 (centres undefined) | 3.8 | 1.8 | 9.6 | 14.3 | -11.2 | / | /
Cc1occc1C(=O)NCc1ccco1 | -5.3 | -2.0 | -0.3 | 9.4 | -2.8 | / | /
CCC(=O)OC1(C)C(=O)C2=COC(c3ccc(OC)cc3)=CC2=C(Br)C1=O (centres undefined) | 2.6 | 2.4 | 24.4 | 15.8 | 32.9 | / | /
Cc1ccc(C(=O)N2[C@@H]3CN(C)C(=O)[C@@]2(Cc2ccccc2)[C@H]2C(=O)N(C)C(=O)[C@@H]32)cc1 | 0.5 | -2.7 | 1.1 | -4.1 | -3.0 | / | /
Cc1[nH]n2c(=O)c3c(nc2c1-c1ccc(Cl)cc1)CCC3 | / | / | / | / | 1.7 | / | /
CC1=C(C(=O)NCc2ccc3c(c2)OCO3)C2(CCC(C)CC2)OC1=O (centres undefined) | -4.2 | 1.7 | 4.5 | 4.8 | -2.6 | / | /
CC(=C\c1ccccc1)/C=C1/SC(=S)N(CCCC(=O)O)C1=O | 4.2 | -1.3 | 13.5 | 37.2* | -23.9 | 48.8* | 14.5*
O=C(O)C1=CC[C@@H](c2ccc(Cl)cc2)N(S(=O)(=O)c2ccc(Cl)cc2)[C@H]1c1ccc(F)cc1 | 6.4 | -2.6 | -3.6 | 70.1* | -37.6 | 67.7* | 30.0*
COc1cc(C)c(C(=O)Oc2cc(C)c(C(=O)O)c(O)c2C)c(OC)c1C | -0.7 | -3.8 | -16.6 | 51.8* | -31.8 | 54.8* | 16.9*
SMILES | TCR-CD3 inh | SIAE inh | ABHD4 inh | rCAG binder | HTRA1 inhibitor | rCAG binder conf | dCAG dye counter | others
O=C(CSc1nc2ccccc2c(=O)n1Cc1ccccc1)Nc1ccc(Br)cc1C(=O)O | -1.9 | -26.3 | -48.8 | 66.2* | -52.6 | 83.5* | 55.7*
Cc1cc(C(=O)OCC(=O)Nc2sc3c(c2C#N)CCC(C)C3)c2ccccc2n1 (centres undefined) | 1.3 | -11.3 | 13.9 | 30.6 | -15.0 | / | /
COc1ccc(C(=O)N/C(=C/c2ccc(Cl)cc2)C(=O)Nc2ccc(C(=O)O)cc2)cc1 | -1.2 | -0.6 | -18.6 | 45.8* | -6.0 | 42.5* | 11.7*
Cc1ccc(S(=O)(=O)N2[C@@H](c3ccc(C(C)(C)C)cc3)C(C(=O)O)=CC[C@H]2c2ccc(C(C)C)cc2)cc1 | -4.9 | -41.6 | 22.5 | 90.5* | -133.5 | 74.2* | 44.5*
O=S(=O)(Nc1nc2ccccc2nc1NCC1CCCO1)c1cc(Cl)ccc1Cl (centres undefined) | 3.3 | -3.5 | -2.3 | 70.6* | -0.9 | 48.7* | 14.4*
COc1cc(OC)cc(C(=O)N2CCC3(CC2)NCCc2[nH]cnc23)c1 | -3.5 | 0.4 | 0.0 | -2.4 | -4.2 | / | /
Cc1ccc(-c2ccc(/C=N/NC(=S)Nc3ccccc3)o2)cc1[N+](=O)[O-] | 3.8 | 15.2 | -3.9 | 42.5* | -5.0 | 34.0 | 15.9*
CCOc1cc(C(=O)NC(=S)Nc2ccc(Cl)c(C(=O)O)c2)cc(OCC)c1OCC | 1.5 | -9.4 | -18.3 | 40.8* | -2.4 | 27.7 | 5.6*
COc1ccc(C(=O)Nc2ccc(S(=O)(=O)N3CCCCC3)cc2)cc1 | 3.7 | -11.8 | -4.1 | -0.2 | -25.9 | / | /
O=c1c2c(C(F)(F)F)cc(C(F)(F)F)nc2[nH]n1-c1ccccc1 | 1.2 | 3.6 | 17.3 | 6.0 | -3.1 | / | /
CC(C)Oc1ccc(C(=O)NC(=S)Nc2ccc(Cl)c(C(=O)O)c2)cc1 | -5.2 | 0.5 | -2.3 | 3.4 | -4.7 | / | /
CCCCC[C@@H]1C=C(C(=O)O)[C@H](c2ccc(Br)cc2)N1S(=O)(=O)c1ccc(C)cc1 | 6.2 | -10.2 | -22.4 | 80.5* | -55.6 | 69.2* | 30.9*
O=Cc1ccc(/C=C2\c3ccccc3C(=O)N2c2ccccc2)o1 | -3.8 | 9.6 | 41.1* | 41.4* | / | 22.6 | 15.2*
Cc1[nH]n(-c2cccc(Cl)c2)c(=O)c1-c1ccccc1 | -5.4 | 0.7 | -4.5 | 9.9 | -12.3 | / | /
CCOC(=O)C(NCc1ccccc1OC)(NC(=O)c1ccccc1)C(F)(F)F (centres undefined) | -3.5 | -1.1 | 4.8 | 0.4 | -7.7 | / | /

Bioassay records deposited in PubChem by The Scripps Research Institute Molecular Screening Center.
